Compound activity (PubChem)
STAT1 act = STAT1 signaling activators, primary screen, cell-based, HTS, luciferase reporter; NIH 3T3 STAT1-luciferase reporter, IFN-gamma, luminescence; 100% = IFN-gamma alone, no compound; activation (% of control), % at 5.5 µM; 200,000 compounds, 2.6% hits;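 active means activation above the screen-wide mean activation plus 3 SD, cut at about 130% in these data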;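 further: raw ratio to IFN-gamma control signal so 100% means no change and 0% no light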
FLuc inh counter = firefly luciferase enzyme inhibitors, primary screen, artefact control for luciferase-based inhibitor screens, biochemical, luminescence, ATPLite; Luciferin 4-monooxygenase (Photinus pyralis), P08659; 10 min; inhibition, % at 10 µM; 200,000 compounds, 1.5% hits;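 active means inhibition above about 50% when tested at 10 µM, limit read from the data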
Target sequence (P08659 whole entry, looked up): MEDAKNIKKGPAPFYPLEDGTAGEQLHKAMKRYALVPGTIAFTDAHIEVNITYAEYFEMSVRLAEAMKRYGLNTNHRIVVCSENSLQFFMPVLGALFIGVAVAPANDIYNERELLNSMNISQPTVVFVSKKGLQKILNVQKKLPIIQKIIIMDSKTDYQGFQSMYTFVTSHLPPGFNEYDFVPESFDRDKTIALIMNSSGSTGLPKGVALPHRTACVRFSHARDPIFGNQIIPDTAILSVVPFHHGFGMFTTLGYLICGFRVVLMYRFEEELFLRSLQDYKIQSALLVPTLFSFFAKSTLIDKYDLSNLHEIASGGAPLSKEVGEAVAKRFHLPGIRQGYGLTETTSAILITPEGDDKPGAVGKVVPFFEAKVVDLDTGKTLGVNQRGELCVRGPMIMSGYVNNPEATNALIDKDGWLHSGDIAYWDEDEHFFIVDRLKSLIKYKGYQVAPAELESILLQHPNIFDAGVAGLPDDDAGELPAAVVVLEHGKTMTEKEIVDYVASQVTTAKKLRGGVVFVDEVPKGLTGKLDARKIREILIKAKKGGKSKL
APP 5'UTR act = activators of APP 5'UTR luciferase reporter, primary screen, SH-SY5Y cells | 190,000 compounds, 1% hits | activation, % at 2 µM | SH-SY5Y APP 5'UTR luciferase reporter, luminescence; zero percent = DMSO vehicle wells | AID 1276, 2008;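 active means activation above a set limit, based on mean plus 3 SD of controls, cut at about 140% in these data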
NF-kB expr up = activators of NF-kB expression in neurons, primary screen, cell-based, HTS; human neuronal cells, NF-kB reporter expression; hits give high values; fold change at 12.5 µM; 190,000 compounds, 1.6% hits; AID 1239, 2008; in the data active means fold change above about 3.3
Pf gamet viab = late stage P. falciparum gametocyte viability inhibitors, primary screen, ATP luminescence, HTS. P. falciparum stage V gametocytes, 24 h. inhibition, % at 10.9 µM. 150,000 compounds, 0.065% hits. AID 743093, 2013;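 active means inhibition above the mean plus 3 SD of compounds within the control limits, set per campaign, cut at about 38% in these data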;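 further: 0% = DMSO wells and 100% = medium only without gametocytes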
FLuc stim CS = FLuc activators, initial screening, artefact control for FLuc-dependent activation tests, biochemical, ATPlite luminescence; AID 1027, 2008; ATPlite luciferase biochemical, 10 min; 0 = ATP-free wells, 1 = DMSO control; 200,000 tested, under 10 active; activation factor at 10 µM;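 active means luciferase activation factor, scaled between plate controls, of at least 2 with compound at 10 µM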
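System: Luciferase/luciferin detection reagent, cell-free biochemical luciferase assay | Medium: PBS buffer for ATP | Dosing: Test compounds dosed from 2 mM stocks in 100% DMSO | Timing: 10 min at ambient temperature | Signal: Luminescence measurement of luciferase light output | Evaluation: Luciferase activation, seen as luminescence increase over controls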
STAT1 act conf = STAT1 signaling activators, confirmation, cell-based, HTS, luciferase reporter; activation (% of control), % at 5.7 µM; shares compounds with STAT1 act; AID 1262, 2008; 1,200 compounds, 97% hits; NIH 3T3 STAT1-luciferase reporter, IFN-gamma potentiation, luminescence; 100% = IFN-gamma EC80 alone, no compound;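 active means activation above a set limit carried over from the earlier primary STAT1 screen, cut at about 140% in these data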;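 further: simple ratio to median IFN-gamma plus DMSO wells so 0% means no light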
NFkB act = NF-kB reporter activators, TNF-alpha stimulated, counter-screen for STAT1 activator project, cell-based, HEK293T, luciferase luminescence; shares compounds with STAT1 act; 100% = TNF-alpha with vehicle only; activation (% of control), % at 5.7 µM; 1,200 compounds, 43% hits; AID 1306, 2008;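 active means activation above the mean of solvent-only control wells plus 3 SD, set per campaign, cut at about 130% in these data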;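 further: TNF-alpha given at a submaximal dose yielding about 80% of full reporter signal; values are well signal over median control so 100% means no change and 0% no light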
STAT3 act STAT1c = STAT3 reporter activation by STAT1 hits, confirmation, counter-screen for STAT1 activator project, U3A cells, luciferase, luminescence; shares compounds with STAT1 act; IL-6; cells lack STAT1; 100 = IL-6 alone, no compound effect; activation (% of control), % at 5.7 µM; 1,200 compounds, 46% hits; AID 1316, 2008;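 active means activation above the solvent-only control well mean plus 3 SD, set per plate batch, cut at about 110% in these data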;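 further: 0% = no luminescence and 100% = median IL-6 plus DMSO wells; higher means more STAT3 reporter activation so hits are non-selective activators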
* = called active by the depositor. Hits are enriched below; roughly 3.5% of the tested compounds scored in any of these assays.

What do the screens show for `Clc1cnc(N/N=C/c2ccco2)c(Cl)c1`?
STAT1 act: 159*; FLuc inh counter: 26; APP 5'UTR act: 155*; NF-kB expr up: 4.2*; Pf gamet viab: -7; FLuc stim CS: 0.7; STAT1 act conf: 151*; NFkB act: 111; STAT3 act STAT1c: 92

What do the screens show for `CCN(CC)C(=O)c1c(NC(=O)c2ccccc2)sc(C)c1C`?
STAT1 act: 97; FLuc inh counter: -5; APP 5'UTR act: -5; NF-kB expr up: 0.98; FLuc stim CS: 1.1

Results for Clc1ccccc1OCc1nc(-c2ccccn2)no1 ?
STAT1 act: 168*; FLuc inh counter: 51*; APP 5'UTR act: 171*; NF-kB expr up: 6.5*; FLuc stim CS: 0.5; STAT1 act conf: 225*; NFkB act: 120; STAT3 act STAT1c: 103

How did COC(=O)COc1ccc(C)cc1-n1nc2ccccc2n1 do in these assays?
STAT1 act: 93; FLuc inh counter: -6; APP 5'UTR act: -1; NF-kB expr up: 1.1; Pf gamet viab: -10; FLuc stim CS: 1.1

What do the screens show for `CCCc1ccc(-c2cc(NC(=O)CSc3nnc(N)s3)n(-c3ccccc3)n2)cc1`?
STAT1 act: 159*; FLuc inh counter: 65*; APP 5'UTR act: 97; NF-kB expr up: 4.4*; FLuc stim CS: 0.3; STAT1 act conf: 189*; NFkB act: 134*; STAT3 act STAT1c: 111*

How did Brc1ccc(-c2cn3c(n2)SCC3)cc1 do in these assays?
STAT1 act: 166*; FLuc inh counter: 32; APP 5'UTR act: 157*; NF-kB expr up: 5.2*; Pf gamet viab: 14; FLuc stim CS: 0.7; STAT1 act conf: 199*; NFkB act: 137*; STAT3 act STAT1c: 94

Results for COc1ccccc1OCc1cc(-c2ccccc2)no1 ?
STAT1 act: 161*; FLuc inh counter: 20; APP 5'UTR act: 80; NF-kB expr up: 4.3*; Pf gamet viab: 1; FLuc stim CS: 0.8; STAT1 act conf: 184*; NFkB act: 138*; STAT3 act STAT1c: 106

What do the screens show for `Cc1cccc(NC(=O)COC(=O)c2cc3ccccc3oc2=O)c1`?
STAT1 act: 110; FLuc inh counter: -4; APP 5'UTR act: 0; NF-kB expr up: 1.1; Pf gamet viab: -25; FLuc stim CS: 1

How did COc1ccc(-n2c(C)cc(/C=C3/SC(=O)N(CC(=O)N4CCOCC4)C3=O)c2C)cc1 do in these assays?
STAT1 act: 102; FLuc inh counter: 28; APP 5'UTR act: 21; NF-kB expr up: 1.2; Pf gamet viab: -2; FLuc stim CS: 0.7

What do the screens show for `N/C(=N\OC(=O)c1cccc(F)c1)c1ccccc1`?
STAT1 act: 166*; FLuc inh counter: 91*; APP 5'UTR act: 94; NF-kB expr up: 2.4; FLuc stim CS: 0.1; STAT1 act conf: 169*; NFkB act: 123; STAT3 act STAT1c: 114*

Results for O=C(O)/C=C\C(=O)Nc1ccccc1C#Cc1ccc(Br)cc1 ?
STAT1 act: 159*; FLuc inh counter: -2; APP 5'UTR act: 158*; NF-kB expr up: 8*; Pf gamet viab: -7; FLuc stim CS: 1; STAT1 act conf: 131*; NFkB act: 130; STAT3 act STAT1c: 95
